Measured values as given in ChEMBL document CHEMBL1124641, “Synthesis and antiinflammatory and analgesic activity of 5-aroyl-6-(methylthio)-1,2-dihydro-3H-pyrrolo[1,2-a]pyrrole-1-ca rboxyl ic acids and 1-methyl-4-(methylthio)-5-aroylpyrrole-2-acetic acids” (J Med Chem, 1989).

What was measured:
[1] = test system: Mus musculus; test: Analgesic activity was assessed from the ability to inhibit phenylquinone-induced writhing in mouse […]; type: functional
Outline: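 Mouse phenylquinone-induced writhing screen. Potency is expressed relative to aspirin (aspirin = 1), with 95% confidence limits where given.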

[2] = test system: Rattus norvegicus; test: Antiinflammatory activity assessed by inhibition of carrageenan-induced edema in rats […]; type: functional
[3] = Therapeutic ratio of MED GI erosion to that of ED30 of rat paw; type: ADME
Outline: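 Ratio derived as the gastrointestinal erosion minimum effective dose divided by the ED30 from the carrageenan rat paw assay. The erosion dose (mg/kg per day) comes from a 7-day chronic dosing assay in rats.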

[4] = species: Rattus norvegicus; test: Chronic gastrointestinal erosive activity in rats; type: functional; settings: read-out: MED
Outline: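 Chronic 7-day gastrointestinal erosion assay in rats with daily dosing. The read-out is the minimum effective dose for erosion (mg/kg per day), with 15 rats where stated.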

CSc1cc2n(c1C(=O)c1ccc(Br)cc1)CCC2C(=O)O (stereo unspecified)
ED50 [1]: < 9 mg/kg
ED30 [2]: 26 mg/kg

CSc1cc2n(c1C(=O)c1ccc(F)cc1)CCC2C(=O)O (stereo unspecified)
ED50 [1]: 60 mg/kg
ED30 [2]: < 10 mg/kg

CCOc1ccc(C(=O)c2c(SC)cc(CC(=O)O)n2C)cc1
ED50 [1]: 6 mg/kg
ED30 [2]: 3.6 mg/kg

CSc1cc2n(c1C(=O)c1ccc(OC(C)C)cc1)CCC2C(=O)O (stereo unspecified)
ED50 [1]: 1 mg/kg
ED30 [2]: < 1 mg/kg

COc1ccc(C(=O)c2c(SC)cc3n2CCC3C(=O)O)cc1 (stereo unspecified)
ED50 [1]: 50 mg/kg
ED30 [2]: < 10 mg/kg

CS(=O)(=O)c1cc2n(c1C(=O)c1ccc(Br)cc1)CCC2C(=O)O (stereo unspecified)
ED30 [2]: < 1 mg/kg

CSc1cc(CC(=O)O)n(C)c1C(=O)c1ccc(F)cc1
ED50 [1]: 37 mg/kg
ED30 [2]: 0.5 mg/kg

CCc1ccc(C(=O)c2c(SC)cc3n2CCC3C(=O)O)cc1 (stereo unspecified)
ED50 [1]: 70 mg/kg
ED30 [2]: 16 mg/kg

CSc1cc2n(c1C(=O)c1ccc(C3CC3)cc1)CCC2C(=O)O (stereo unspecified)
ED50 [1]: 25 mg/kg
ED30 [2]: 13 mg/kg

CSc1ccc(C(=O)c2c(SC)cc3n2CCC3C(=O)O)cc1 (stereo unspecified)
ED50 [1]: 50 mg/kg
ED30 [2]: 10 mg/kg

CSc1cc(CC(=O)O)n(C)c1C(=O)c1ccc(Cl)cc1
ED50 [1]: 56 mg/kg
ED30 [2]: 1.5 mg/kg

CSc1cc2n(c1C(=O)c1ccc(C(F)(F)F)cc1)CCC2C(=O)O (stereo unspecified)
ED50 [1]: 50 mg/kg
ED30 [2]: 15 mg/kg

CSc1cc(CC(=O)O)n(C)c1C(=O)c1ccc(C2CC2)cc1
ED50 [1]: 30 mg/kg
ED30 [2]: 10 mg/kg

CCCc1ccc(C(=O)c2c(SC)cc3n2CCC3C(=O)O)cc1 (stereo unspecified)
ED50 [1]: 7 mg/kg
ED30 [2]: 2.5 mg/kg

CSc1cc2n(c1C(=O)c1ccc(C3CCCCC3)cc1)CCC2C(=O)O (stereo unspecified)
ED50 [1]: < 3 mg/kg
ED30 [2]: < 1 mg/kg

CCOc1ccc(C(=O)c2c(SC)cc3n2CCC3C(=O)O)cc1 (stereo unspecified)
ED50 [1]: < 13 mg/kg
ED30 [2]: 4 mg/kg

CSc1cc2n(c1C(=O)c1ccc(C)cc1)CCC2C(=O)O (stereo unspecified)
selectivity ratio [3]: 4
minimal effective dose [4]: 19 mg/kg

CCCc1ccc(C(=O)c2c(SC)cc(CC(=O)O)n2C)cc1
ED50 [1]: 5 mg/kg
ED30 [2]: 0.2 mg/kg

CSc1cc(CC(=O)O)n(C)c1C(=O)c1ccc(C)cc1
selectivity ratio [3]: > 4.5
minimal effective dose [4]: > 45 mg/kg

C=Cc1ccc(C(=O)c2c(SC)cc3n2CCC3C(=O)O)cc1 (stereo unspecified)
ED50 [1]: 38 mg/kg
ED30 [2]: 16 mg/kg

CSc1cc(CC(=O)O)n(C)c1C(=O)c1ccccc1
ED50 [1]: > 11 mg/kg
ED30 [2]: 1 mg/kg

CSc1cc2n(c1C(=O)c1ccc(Cl)cc1)CCC2C(=O)O (stereo unspecified)
selectivity ratio [3]: 3.5
minimal effective dose [4]: 1.5 mg/kg

CC(=O)Oc1ccccc1C(=O)O [ASPIRIN]
ED50 [1]: 70 mg/kg

O=C(c1ccccc1)c1ccc2n1CCC2C(=O)O (stereo unspecified) [KETOROLAC]
selectivity ratio [3]: 18
minimal effective dose [4]: 5 mg/kg

COc1ccc2cc([C@H](C)C(=O)O)ccc2c1 [NAPROXEN]
selectivity ratio [3]: 22
minimal effective dose [4]: 30 mg/kg/day

CCCCC1C(=O)N(c2ccccc2)N(c2ccccc2)C1=O [PHENYLBUTAZONE]
ED30 [2]: 15 mg/kg

Cc1cc(CC(=O)O)n(C)c1C(=O)c1ccc(Cl)cc1 [ZOMEPIRAC]
selectivity ratio [3]: 17
minimal effective dose [4]: 10 mg/kg
